Laboratory results: the EternaBench riboswitch data

Assays:
[1] = system: MS2 coat protein; test: apparent Kd, MS2 coat protein; higher = weaker binding; RNA-MaP array; theophylline 2 mM where present
Procedure, shortened: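 The apparent Kd is the median of filtered binding-curve fits, one per cluster, to green signal normalised to red-channel RNA signal and control-cluster median Fmax. The clusters were on Illumina sequencing chips, and stalled E. coli RNA polymerase had transcribed the designs on them. Titration used SNAP-549-labelled MS2 coat protein from 0.7 or 1.5 nM, doubling to 3 µM, without and then with constant ligand, in 100 mM Tris-HCl pH 7.5, 80 mM KCl, 4 mM MgCl2, BSA, DTT, yeast tRNA and Tween-20.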

[2] = system: MS2 coat protein; test: apparent Kd, MS2 coat protein; higher = weaker binding; RNA-MaP array
Procedure, shortened: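 Designed RNAs were transcribed in place on an Illumina sequencing chip from sequenced DNA templates. At room temperature and with or without input ligand, they were incubated with fluorescently labeled MS2 coat protein from 1.5 nM to 3 μM, for 0.8–1.5 h at the lowest and 10–20 min at the highest concentrations. Apparent Kd is the median of the binding-curve fits made per cluster, with designs measured on fewer than 10 clusters excluded.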

[3] = designed as: ON switch for theophylline, no ligand
[4] = ligand present: theophylline, designed as: ON switch for theophylline
[5] = designed as: OFF switch for theophylline, no ligand
[6] = ligand present: theophylline, designed as: OFF switch for theophylline
[7] = designed as: OFF switch for flavin mononucleotide, no ligand
[8] = ligand present: flavin mononucleotide, designed as: OFF switch for flavin mononucleotide
[9] = designed as: ON switch for flavin mononucleotide, no ligand
[10] = ligand present: flavin mononucleotide, designed as: ON switch for flavin mononucleotide

UCGUGUAUAUCGGAUACCAGUGAGAACGAUACAUGAGGAUCACCCAUGUGAGUUGAUGUACACCCUUGGCAGCUGUAUAUAUCUA
apparent Kd [1, 3]: 25 nM
apparent Kd [1, 4]: 16.3 nM

GGGCCCGGGCGCGAGCCCGGGCCCAUUGAUACCAGUGAAUGUGUACGCCCUUGGCAGCGAAUCCUAACAUGAGGAUCACCCAUGU
apparent Kd [1, 3]: 43.3 nM
apparent Kd [1, 4]: 53.8 nM

UGUAACAUGAGGAUCACCCAUGUGAGUGAUACCAGACUAGUGUUGGUCCCUUGGCAGCACGCUGGGCGAGUGUGUAGUCUAUGCG
apparent Kd [1, 3]: 92.8 nM
apparent Kd [1, 4]: 120 nM

AUCGUACCUGAGGAUACCAGCAUGUGAUCAUAACAUGAGGAUCACCCAUGUAAUCAGUGAUGCCCUUGGCAGCUUGGUCGAUACA
apparent Kd [1, 3]: 54.2 nM
apparent Kd [1, 4]: 34.9 nM

GCACUACAUGAGGAUCACCCAUGUGCAGAUACCAGAGGUGUAUGCCUCCCUUGGCAGCUGCGUCGCUCUGGCAGCUUGUGGGUUG
apparent Kd [1, 3]: 100 nM
apparent Kd [1, 4]: 153 nM

UGUAUGUGAUCUGAUACCAGUCCAACUGGUAAAACAUGAGGAUCACCCAUGUAAAAUUGGGACCCUUGGCAGCAGAUCGCAUACU
apparent Kd [1, 3]: 534 nM
apparent Kd [1, 4]: 28.4 nM

UACAUGAGGAUCACCCAUGUAAGGUGAGAUACCAGUGAUAUGCUACACCCUUGGCAGCUCACGGCUGACUAUCAGCACACAUGUA
apparent Kd [1, 3]: 27 nM
apparent Kd [1, 4]: 16.3 nM

GAUGAACUAUUCGAUACCAGACUACAUGAGGAUCACCCAUGUGUGUCAAUUUCUCAGUCAGUCCCUUGGCAGCGAAUAGUUUAUC
apparent Kd [1, 5]: 38.2 nM
apparent Kd [1, 6]: 54.3 nM

AUACCGAGUGAGUCGUGUUUCUUUUCAGAUACCAGACUUUUCGUUGUCCCUUGGCAGCUGUUUUACAUGAGGAUCACCCAUGUUG
apparent Kd [1, 5]: 18.2 nM
apparent Kd [1, 6]: 25.5 nM

AUACCUAAUGUUACAUUUACCUUAUCAGAUACCAGACUUUACGUUGUCCCUUGGCAGCUGUAUCACAUGAGGAUCACCCAUGUUG
apparent Kd [1, 3]: 16 nM
apparent Kd [1, 4]: 15.7 nM

AAACAUGACAUGGAUACCAGACACAUGAGGAUCACCCAUGUUGAGGAUCACCCAUGUCCCGUCCCUUGGCAGCCAGCAUGAGGAU
apparent Kd [1, 5]: 9.49 nM
apparent Kd [1, 6]: 10.2 nM

GCACGACAUGAGGAUCACCCAUGUGCAGAUACCAGUAAUGUAUGUUACCCUUGGCAGCUGAGUAGGUCUGGAGGGCUAUAGGUAA
apparent Kd [1, 3]: 13.3 nM
apparent Kd [1, 4]: 17.1 nM

UGUAUGUGAUGUGAUACCAGUCCAAUACUGGUAACAUGAGGAUCACCCAUGUAAUGAUGGGACCCUUGGCAGCACAUCGCAUACU
apparent Kd [1, 3]: 212 nM
apparent Kd [1, 4]: 111 nM

AUUCCAUAGGUGCAGUUGUUAAAUGGCGAUACCAGCGUGGAAACACGCCCUUGGCAGCGCCAAAACAUGAGGAUCACCCAUGUUA
apparent Kd [1, 5]: 95.8 nM
apparent Kd [1, 6]: 186 nM

ACGUUCCUGAGAGGAUAUUCCAACAUGAGGAUCACCCAUGUAGAUGGUCGAUGCUUCCAUUCAGCGAAGAAGGCUCUAAAGGGC
apparent Kd [2, 7]: 22.3 nM
apparent Kd [2, 8]: 15.7 nM

AUUAAUUCAGGAUAUACAUGAGGAUCACCCAUGUGGCGAAAGAACAUAUAGGAAACAAGUAGAAGGGAAUAGAU
apparent Kd [2, 7]: 17.9 nM
apparent Kd [2, 8]: 16.4 nM

UGCGGACAUGAGGAUCACCCAUGUGCGGAUACCAGCAGCCGGCUCUGCCCUUGGCAGCCGCUACCCUUGCACGUUUAACGAUCCA
apparent Kd [2, 3]: 37.8 nM
apparent Kd [2, 4]: 36.7 nM

CGAAGAAAACGGAAAUCAAUAACAUGAGGAUCACCCAUGUCUCAGGAUAUAAGAGAAGGAUGUAGUUAGAAGGGAGAGUUAUGU
apparent Kd [2, 9]: 54.7 nM
apparent Kd [2, 10]: 42.4 nM

UUGCAGGCAGGAUAUACGGUAUAUAACAUGAGGAUCACCCAUGUUCUUCACGAUCCCUGCGUAGAAGGGCCACAUU
apparent Kd [2, 7]: 4.96 nM
apparent Kd [2, 8]: 5.25 nM

CGCAAACUAGGAUAUACAGGGCGAAAACGUUUACUUGGAUAACAUGAGGAUCACCCAUGUAGAAGGAGUUCUUA
apparent Kd [2, 7]: 28.9 nM
apparent Kd [2, 8]: 160 nM

CUUGUAACCUAAGGAUAUGAUUAGGGCAUCACAUGAGGAUCACCCAUGUGGCGUGAUCCGAGCCUUCAGAAGGUAGGGGAGCAU
apparent Kd [2, 7]: 475 nM
apparent Kd [2, 8]: 479 nM

UCUUUCUUUAAAGAACACAUGAGGAUCACCCAUGUUCAAGGGCAGGAUAUGAGUAUCUGUUCGGAUCAGAAGGGCCCAACAGGU
apparent Kd [2, 9]: 36 nM
apparent Kd [2, 10]: 29.5 nM

UUCAUUUAGGAGGAUAUUUAGGCAUGAGGGCUAAAAGAAGGCCUAACAUGAGGAUCACCCAUGUUUGGACUAGA
apparent Kd [2, 7]: 5.51 nM
apparent Kd [2, 8]: 7.4 nM

UUAGCACAUGAGGAUCACCCAUGUCAGGAUAUACGGAAUGUCCUCUACAGGGCGCGCUGUAGAAGGGACCGGGC
apparent Kd [2, 7]: 9.53 nM
apparent Kd [2, 8]: 9.76 nM

UUUAUUCUCUAUACAUGAGGAUCACCCAUGUCAAUGAUGUGCAGAAGGUGGUUCGGCUGUGACUCCAAGGAUAUGCAGAGAAUU
apparent Kd [2, 9]: 513 nM
apparent Kd [2, 10]: 115 nM

CGCAGCAUCUAGAAGGGCGAAUCAACAAUACAACUAGUGAACAUGAGGAUCACCCAUGUAAUGACGCAGGAUAUAGUAGCAAAG
apparent Kd [2, 9]: 26.5 nM
apparent Kd [2, 10]: 13.7 nM

AGUGCAAAUGUAGGAUAUGGACAUGAGGAUCACCCAUGUCAUUAAUAUUAUCGGUCCAAUUUUCUCCAGAAGGACAAAGGCUUG
apparent Kd [2, 7]: 11.6 nM
apparent Kd [2, 8]: 10.1 nM

ACACCUAUAGUGAGGAUAUAGAUCGAAACAAUCGACAAGAAGGCACAUGAGGAUCACCCAUGUAAGGCGCAAAU
apparent Kd [2, 7]: 6.55 nM
apparent Kd [2, 8]: 5.97 nM

CCAACCUGUCGAGCACCAUAACAUGAGGAUCACCCAUGUAUCAGAAGGUGUGUGAGUAAGGAAGACAAGGAUAUGACUCGACGC
apparent Kd [2, 9]: 16.9 nM
apparent Kd [2, 10]: 12.7 nM

ACGAAACAAGCGGCCGCCACUUCGUGGUGCUAAGGCUUGAUACUACAUGAGGAUCACCCAUGUCGAAGGACCGGGCUUGCGACUG
apparent Kd ([2]; designed as: ON switch for tryptophan, no ligand): 53.9 nM
apparent Kd ([2]; ligand present: tryptophan, designed as: ON switch for tryptophan): 51.9 nM

UUUAGUAUCUUAGAUACCAGUUUUGGGUGCUGAACGUCUCACAUGAGGAUCACCCAUGUAAACCCUUGGCAGCUACAUACGUAAA
apparent Kd [2, 5]: 45.5 nM
apparent Kd [2, 6]: 136 nM

UGUCGCAGGUUAGAUACCAGCGAGGCGCGGGUAAAUGUUCACAUGAGGAUCACCCAUGUUCGCCCUUGGCAGCUAGUAGGCAUAA
apparent Kd [2, 5]: 24.2 nM
apparent Kd [2, 6]: 100 nM

CAUUCGAAGGUGAGGAUAUAGCUACAGUUAAAUGUCUAGAAGGCACAUGAGGAUCACCCAUGUAGGGUCUCUCA
apparent Kd [2, 7]: 238 nM
apparent Kd [2, 8]: 630 nM

GCAGGCGAAGGAUAUACAUGAGGAUCACCCAUGUGUCAAACAAUAAUACCACUCAACUGUAGAAGGUCGGGCGA
apparent Kd [2, 7]: 13.9 nM
apparent Kd [2, 8]: 11.4 nM

CCUAACUGCGAGAAGGUACAGCGAUAGUGACUGUAAGGAUAUCGGGCGGUGCAUAUCUUAGUAAUACAUGAGGAUCACCCAUGU
apparent Kd [2, 7]: 8.7 nM
apparent Kd [2, 8]: 6.82 nM

GUCUCACAGAUAGGAUAUGGUUUUCACAUGAGGAUCACCCAUGUAAAUCCUAAAGUAAGUGGAGGCCAGAAGGAUCCGGUACAG
apparent Kd [2, 7]: 32.2 nM
apparent Kd [2, 8]: 35.1 nM
